Legend:
Assay type in all cases: functional
Rattus norvegicus [1] = experiment: Antiallergic activity against passive cutaneous anaphylaxis (PCA) in male Sprague-Dawley rats after 1.0 mg/kg oral administration
Outline: (§1)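 IgE antiserum raised in male Sprague-Dawley rats (ca. 200 g) by immunization with Ascaris suum extract (2 then 0.2 mg protein), bled 2 weeks after the second dose. Recipients got 0.05 mL diluted antiserum intracutaneously on the back. Blued area (product of two diameters) was read at 30 min.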

Rattus norvegicus [2] = experiment: Inhibition of passive cutaneous anaphylaxis in male Sprague-Dawley rats following 0.3 mg/kg p.o. administration; Not significant.; details: route oral; outline: as §1
Rattus norvegicus [3] = experiment: Inhibition of passive cutaneous anaphylaxis in male Sprague-Dawley rats following 1 mg/kg p.o. administration; Not significant.; details: route oral; outline: as §1
Rattus norvegicus [4] = experiment: Antiallergic activity against passive cutaneous anaphylaxis (PCA) in male Sprague-Dawley rats after 3.0 mg/kg oral administration; outline: as §1
Rattus norvegicus [5] = experiment: Antiallergic activity against passive cutaneous anaphylaxis (PCA) in male Sprague-Dawley rats after 10.0 mg/kg oral administration;not statistically significant; outline: as §1
Rattus norvegicus [6] = experiment: Inhibition of passive cutaneous anaphylaxis in male Sprague-Dawley rats following 10 mg/kg p.o. administration.; details: route oral; outline: as §1
Rattus norvegicus [7] = experiment: Antiallergic activity against passive cutaneous anaphylaxis (PCA) in male Sprague-Dawley rats after 3.0 mg/kg oral administration;not statistically significant; outline: as §1
Rattus norvegicus [8] = experiment: Antiallergic activity against passive cutaneous anaphylaxis (PCA) in male Sprague-Dawley rats after 0.3 mg/kg oral administration;p<0.1; outline: as §1
Rattus norvegicus [9] = experiment: Antiallergic activity against passive cutaneous anaphylaxis (PCA) in male Sprague-Dawley rats after 0.3 mg/kg oral administration; outline: as §1

SMILES	inhibition in vivo at 1 mg/kg (Rattus norvegicus [1]) [%]	inhibition in vivo at 1 mg/kg (Rattus norvegicus [3]) [%]	inhibition in vivo at 3 mg/kg (Rattus norvegicus [4]) [%]	further results
CNc1ccc(-c2cc(C)cc(C(=O)Nc3nn[nH]n3)n2)cc1	89	–	–	inhibition in vivo at 0.3 mg/kg (Rattus norvegicus [2]): 36%
COc1ccc(-c2cccc(C(=O)Nc3nn[nH]n3)n2)cc1	–	12	36	inhibition in vivo at 0.3 mg/kg (Rattus norvegicus [2]): 4%
COc1cc(C(=O)Nc2nn[nH]n2)nc(-c2cc(OC)c(OC)c(OC)c2)c1	–	–	0	inhibition in vivo at 10 mg/kg (Rattus norvegicus [5]): 25%
CC(C)c1ccc(-c2cc(Cl)cc(C(=O)Nc3nn[nH]n3)n2)cc1	–	14	68	inhibition in vivo at 10 mg/kg (Rattus norvegicus [6]): 90%
CCCOc1cc(C(=O)Nc2nn[nH]n2)nc(-c2ccc(N)cc2)c1	64	–	68	inhibition in vivo at 0.3 mg/kg (Rattus norvegicus [2]): 7%
COc1cc(C(=O)Nc2nn[nH]n2)nc(-c2ccc([N+](=O)[O-])cc2)c1	–	–	–	inhibition in vivo at 10 mg/kg (Rattus norvegicus [5]): 6%
CNc1ccc(-c2cc(OC)cc(C(=O)Nc3nn[nH]n3)n2)cc1	–	35	79	–
CCCc1cc(C(=O)Nc2nn[nH]n2)nc(-c2ccc(C)cc2)c1	–	–	50	inhibition in vivo at 10 mg/kg (Rattus norvegicus [6]): 84%
CC(C)c1cc(C(=O)Nc2nn[nH]n2)nc(-c2ccc(N)cc2)c1	–	29	–	inhibition in vivo at 3 mg/kg (Rattus norvegicus [7]): 43%; inhibition in vivo at 0.3 mg/kg (Rattus norvegicus [2]): 22%
CCCCc1ccc(-c2cc(CC)cc(C(=O)Nc3nn[nH]n3)n2)cc1	–	20	70	–
CCOc1cc(C(=O)Nc2nn[nH]n2)nc(-c2ccc(N)cc2)c1	52	–	62	inhibition in vivo at 0.3 mg/kg (Rattus norvegicus [2]): 19%
COc1cc(C(=O)Nc2nn[nH]n2)nc(-c2ccc(Cl)cc2)c1	0	–	–	inhibition in vivo at 3 mg/kg (Rattus norvegicus [7]): 12%; inhibition in vivo at 10 mg/kg (Rattus norvegicus [6]): 55%
COc1cc(-c2cccc(C(=O)Nc3nn[nH]n3)n2)cc(OC)c1OC	–	–	–	inhibition in vivo at 10 mg/kg (Rattus norvegicus [5]): 45%; inhibition in vivo at 3 mg/kg (Rattus norvegicus [7]): 15%
CCc1ccc(-c2cc(Cl)cc(C(=O)Nc3nn[nH]n3)n2)cc1	49	–	100	inhibition in vivo at 0.3 mg/kg (Rattus norvegicus [8]): 13%
COc1cc(C(=O)Nc2nn[nH]n2)nc(-c2ccccc2Cl)c1	–	–	–	inhibition in vivo at 10 mg/kg (Rattus norvegicus [5]): 17%
COc1ccc(-c2cc(Cl)cc(C(=O)Nc3nn[nH]n3)n2)cc1OC	–	15	–	inhibition in vivo at 3 mg/kg (Rattus norvegicus [7]): 30%
CCCCc1ccc(-c2cc(Cl)cc(C(=O)Nc3nn[nH]n3)n2)cc1	0	–	83	–

SMILES	inhibition in vivo at 1 mg/kg (Rattus norvegicus [1]) [%]	inhibition in vivo at 1 mg/kg (Rattus norvegicus [3]) [%]	inhibition in vivo at 3 mg/kg (Rattus norvegicus [4]) [%]	further results
CNc1ccc(-c2cccc(C(=O)Nc3nn[nH]n3)n2)cc1	–	71	–	inhibition in vivo at 3 mg/kg (Rattus norvegicus [7]): 83%; inhibition in vivo at 0.3 mg/kg (Rattus norvegicus [2]): 29%
Cc1ccc(-c2cccc(C(=O)Nc3nn[nH]n3)n2)cc1C	–	–	–	inhibition in vivo at 3 mg/kg (Rattus norvegicus [7]): 28%; inhibition in vivo at 10 mg/kg (Rattus norvegicus [6]): 39%
COc1cc(C(=O)Nc2nn[nH]n2)nc(-c2ccccc2)c1	62	–	97	inhibition in vivo at 10 mg/kg (Rattus norvegicus [6]): 100%
CCCCc1cc(C(=O)Nc2nn[nH]n2)nc(-c2ccc(N)cc2)c1	81	–	–	inhibition in vivo at 0.3 mg/kg (Rattus norvegicus [9]): 41%
CCCCc1cc(C(=O)Nc2nn[nH]n2)nc(-c2ccc(CC)cc2)c1	–	19	–	inhibition in vivo at 3 mg/kg (Rattus norvegicus [7]): 25%
COc1cc(C(=O)Nc2nn[nH]n2)nc(-c2ccc(C)c(C)c2)c1	–	21	82	–
COc1cc(C(=O)Nc2nn[nH]n2)nc(-c2ccc(N(C)C)cc2)c1	64	–	100	inhibition in vivo at 0.3 mg/kg (Rattus norvegicus [9]): 29%
Cc1cc(C(=O)Nc2nn[nH]n2)nc(-c2ccccc2)c1	–	23	50	inhibition in vivo at 10 mg/kg (Rattus norvegicus [6]): 88%
CC(C)Cc1cc(C(=O)Nc2nn[nH]n2)nc(-c2ccccc2)c1	–	–	–	inhibition in vivo at 10 mg/kg (Rattus norvegicus [5]): 11%
Cc1ccc(-c2cc(Cl)cc(C(=O)Nc3nn[nH]n3)n2)cc1	86	–	–	inhibition in vivo at 0.3 mg/kg (Rattus norvegicus [2]): 10%
CCCc1ccc(-c2cc(C)cc(C(=O)Nc3nn[nH]n3)n2)cc1	–	65	–	inhibition in vivo at 0.3 mg/kg (Rattus norvegicus [2]): 19%
Cc1cccc(-c2cc(C)cc(C(=O)Nc3nn[nH]n3)n2)c1	51	–	61	–
CCCCc1ccc(-c2cc(CC(C)C)cc(C(=O)Nc3nn[nH]n3)n2)cc1	–	–	–	inhibition in vivo at 10 mg/kg (Rattus norvegicus [5]): 13%; inhibition in vivo at 3 mg/kg (Rattus norvegicus [7]): 3%
CCCc1ccc(-c2cc(Cl)cc(C(=O)Nc3nn[nH]n3)n2)cc1	78	–	–	inhibition in vivo at 0.3 mg/kg (Rattus norvegicus [9]): 42%
COc1ccccc1-c1cccc(C(=O)Nc2nn[nH]n2)n1	–	–	–	inhibition in vivo at 10 mg/kg (Rattus norvegicus [6]): 0%
CCc1cc(C(=O)Nc2nn[nH]n2)nc(-c2ccccc2)c1	–	–	53	inhibition in vivo at 10 mg/kg (Rattus norvegicus [6]): 85%
